SR-BI uptake up = activators of SR-BI mediated DiI-HDL uptake, primary screen, ldlA[mSR-BI] CHO cells, DiI fluorescence. 3 h; 100 = double the neutral-control signal. activation, % at 12.5 µM. hit rate 0.096% among 320,000;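 active = mean replicate activation of at least 60% and every replicate at or above 60%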
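System: CHO ldlA[mSR-BI] cells / Medium: HEPES-buffered (25 mM, pH 7.4) F12 plus 0.5% BSA / Probe or stimulus: labelled HDL, 10 µg/mL / Doses: single compound concentration, delivered by pin transfer / Schedule: 3 h, 37 °C / Measured by: DiI fluorescence, bottom read / Measure: cell-associated DiI fluorescence as measure of HDL uptake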
Rin1 Abl inh = inhibitors of Rin1-Abl protein binding, primary screen, biochemical, TR-FRET. inhibition, % at 7.35 µM. hit rate 0.4% among 360,000. AID 588664, 2011; in the data active = inhibition above about 5%, passing the limit was not always enough
Target sequence (P00519 whole entry, looked up): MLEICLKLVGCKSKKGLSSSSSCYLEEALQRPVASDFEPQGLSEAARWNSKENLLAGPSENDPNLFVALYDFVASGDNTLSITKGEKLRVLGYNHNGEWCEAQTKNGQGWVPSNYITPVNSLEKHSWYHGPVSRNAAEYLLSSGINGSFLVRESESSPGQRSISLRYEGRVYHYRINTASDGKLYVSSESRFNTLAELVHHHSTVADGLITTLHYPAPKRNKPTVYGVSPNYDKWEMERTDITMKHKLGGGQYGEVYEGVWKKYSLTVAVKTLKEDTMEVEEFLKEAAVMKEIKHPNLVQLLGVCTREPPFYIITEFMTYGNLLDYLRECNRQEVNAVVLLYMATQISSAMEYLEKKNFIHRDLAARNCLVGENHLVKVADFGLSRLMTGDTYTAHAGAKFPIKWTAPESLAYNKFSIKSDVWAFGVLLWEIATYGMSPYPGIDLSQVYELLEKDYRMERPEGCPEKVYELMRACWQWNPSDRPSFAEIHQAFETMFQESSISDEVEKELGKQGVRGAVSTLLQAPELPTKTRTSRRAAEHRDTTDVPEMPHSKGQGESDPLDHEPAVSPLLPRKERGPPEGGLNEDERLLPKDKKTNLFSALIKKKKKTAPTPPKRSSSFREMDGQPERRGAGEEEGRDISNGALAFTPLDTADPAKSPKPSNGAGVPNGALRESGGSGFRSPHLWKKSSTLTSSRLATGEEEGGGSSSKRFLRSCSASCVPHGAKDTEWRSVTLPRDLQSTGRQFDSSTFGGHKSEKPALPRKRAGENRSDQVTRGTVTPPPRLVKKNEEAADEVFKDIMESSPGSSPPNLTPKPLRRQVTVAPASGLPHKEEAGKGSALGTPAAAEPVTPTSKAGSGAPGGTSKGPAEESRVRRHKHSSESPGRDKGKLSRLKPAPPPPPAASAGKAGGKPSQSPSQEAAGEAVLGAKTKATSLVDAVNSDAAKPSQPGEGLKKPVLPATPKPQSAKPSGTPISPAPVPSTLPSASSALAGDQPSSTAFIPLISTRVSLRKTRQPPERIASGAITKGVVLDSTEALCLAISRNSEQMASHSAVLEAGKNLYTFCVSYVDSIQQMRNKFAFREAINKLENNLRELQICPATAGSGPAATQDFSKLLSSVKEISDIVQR
Target sequence (Q13671 whole entry, looked up): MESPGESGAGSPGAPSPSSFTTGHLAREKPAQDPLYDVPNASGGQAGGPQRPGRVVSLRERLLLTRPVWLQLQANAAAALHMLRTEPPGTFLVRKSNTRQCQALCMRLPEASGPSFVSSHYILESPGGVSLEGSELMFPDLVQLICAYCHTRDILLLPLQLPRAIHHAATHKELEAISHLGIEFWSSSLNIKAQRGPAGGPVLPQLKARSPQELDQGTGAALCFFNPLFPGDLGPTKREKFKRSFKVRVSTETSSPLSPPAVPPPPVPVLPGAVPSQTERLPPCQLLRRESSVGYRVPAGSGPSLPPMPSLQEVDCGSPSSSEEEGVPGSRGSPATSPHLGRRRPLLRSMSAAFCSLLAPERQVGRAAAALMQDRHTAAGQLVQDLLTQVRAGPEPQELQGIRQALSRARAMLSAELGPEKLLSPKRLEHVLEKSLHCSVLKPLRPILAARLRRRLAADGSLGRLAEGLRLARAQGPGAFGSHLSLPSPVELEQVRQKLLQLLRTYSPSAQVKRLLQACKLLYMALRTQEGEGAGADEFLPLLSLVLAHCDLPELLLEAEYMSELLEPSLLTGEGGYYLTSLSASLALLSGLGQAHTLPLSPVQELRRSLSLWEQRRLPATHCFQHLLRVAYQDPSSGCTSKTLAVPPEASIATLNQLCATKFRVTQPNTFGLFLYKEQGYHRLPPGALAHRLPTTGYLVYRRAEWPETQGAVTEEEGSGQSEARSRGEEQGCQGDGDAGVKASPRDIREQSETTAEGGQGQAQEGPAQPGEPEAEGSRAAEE
SR-BI HDL uptake = inhibitors of SR-BI mediated HDL lipid uptake, primary screen, ldlA[mSR-BI] cells, fluorescence, single point; ldlA[mSR-BI] CHO cells, DiI-HDL uptake fluorescence, 3 h; inhibition, % at 12.5 µM; hit rate 0.96% among 320,000; AID 488896, 2010;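 active = mean replicate inhibition of at least 70% and a set share of replicates each scoring 70 or more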
GRK2 inh = compounds blocking aptamer binding on GRK2 – biochemical, human GRK2, bead flow cytometry, HTS, primary screen; FAM-aptamer displacement from GRK2; inhibition of aptamer binding, % at 10 µM; hit rate 0.59% among 330,000; AID 488847, 2010;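 active = inhibition of aptamer binding above 40%, roughly 3 SD of noise, on plates passing a quality check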;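 note: median bead fluorescence of bound FAM aptamer so fluorescent compounds give negative values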
Each line names hits and unclear results; the compound was inactive in the other large screens. Most compounds without a hit are left out; they make up all but 1.9% or so of the library.

COc1cc(OC)cc(-c2sc3ccc(OC)cc3c2C#CCCO)c1	SR-BI HDL uptake 76
Cn1cc(-c2nnnn2-c2ccc(Cl)cc2)c(C(F)(F)F)n1	none
COc1ccc(C(=O)Nc2ccccc2N2CCN(C(=O)c3ccccc3)CC2)cc1Br	SR-BI HDL uptake 85.8
COc1ccc(NC(=O)C(CC(C)C)NC(=O)C2CCC(C)CC2)c(OC)c1 (centres undefined)	SR-BI HDL uptake 72
COc1cc(NC(=O)c2ccc(C)cc2C)ccc1NC(=O)c1cccs1	SR-BI HDL uptake 84
CCCCCC(=O)Nc1nc(C)c(-c2csc(Nc3cc(Cl)ccc3C)n2)s1	SR-BI HDL uptake 79
CN1CCN(C(=O)/C=C/c2ccc(Cl)cc2)CC1	none
COc1ccc(C(=O)Nc2ccc(N3CCCCC3)cc2)cc1Br	none
Cc1ccc(Nc2cc(C)nc3ncnn23)c(C)c1	none
CSc1ccccc1C(=O)Nc1cccc([N+](=O)[O-])c1	none
Cc1nc(N2CCCCC2C)c2c(C)c(C(=O)Nc3cccc(C(F)(F)F)c3)sc2n1 (centres undefined)	SR-BI HDL uptake 74
Cc1ccc(NS(=O)(=O)c2cc(NC(=O)c3cc4c(s3)CCCC4)ccc2C)c(C)c1	SR-BI HDL uptake 83
CSc1ccc(C(C(C(=O)c2cccs2)N2CCOCC2)N2CCOCC2)cc1 (centres undefined)	SR-BI uptake up 65
COc1ccc(C(=O)Nc2ccc(Nc3ccccc3)cc2)cc1Br	SR-BI HDL uptake 97.7
O=C(N/N=C/c1c[nH]c2ccccc12)c1cc(-c2ccc(-c3ccccc3)cc2)n[nH]1	SR-BI HDL uptake 93.8
CCCCCCC(=O)Nc1nc(C)c(-c2csc(Nc3cc(OC)ccc3OC)n2)s1	SR-BI HDL uptake 106.5
CCC(C)(C)C1CCC(NC(=O)c2ccc(S(=O)(=O)N3CCOCC3)cc2)CC1 (centres undefined)	SR-BI uptake up 67
COc1cc([N+](=O)[O-])cc(/C=N/NC(=O)c2cc(-c3ccccc3)nc3ccccc23)c1O	SR-BI HDL uptake 117
Cc1ccc2nc(NC(=O)c3ccc(Br)o3)sc2c1	none
CN1OC[C@@H]2CN(C(=O)Nc3ccccc3)[C@H](c3ccc(N4CCCCC4)cc3)C[C@@H]21	none (no result: SR-BI uptake up, SR-BI HDL uptake, GRK2 inh)
Cc1ccc(NC(=O)Nc2nnc([C@H]3C[C@H](O)[C@@H](CO)O3)s2)cc1	none (no result: SR-BI uptake up, SR-BI HDL uptake, GRK2 inh)
COc1ccc(-c2oc(/N=C/N3CCOCC3)c(C#N)c2-c2ccc(OC)cc2)cc1	SR-BI HDL uptake 72.2
COc1ccc(NC(=O)c2sc3nc(N4CCCC4)c4c(c3c2N)CC(C)(C)OC4)cc1	SR-BI HDL uptake 73
Cc1ccccc1NC(=S)c1nc2ccccc2[nH]1	SR-BI HDL uptake 78.7
Cc1c(C(=O)NN)[nH]c2ccc([N+](=O)[O-])cc12	none (no result: SR-BI uptake up, SR-BI HDL uptake)
O=c1c(-c2ccc(Cl)cc2)coc2c(CN3CCOCC3)c(O)ccc12	none
COc1ccc(NC(=O)c2cc([N+](=O)[O-])ccc2N2CCCCC2)cc1	SR-BI HDL uptake 90
CCCN1C(=O)/C(=C\C=C2/C=CN(CC)c3ccccc32)SC1=S	SR-BI HDL uptake 146
CC1(C(=O)NS(=O)(=O)c2ccc(F)cc2F)CCN1C(=O)Cc1cccc2ccccc12 (centres undefined)	none (no result: SR-BI uptake up, SR-BI HDL uptake, GRK2 inh)
CCN(C(=O)c1ccc(NC(=O)C2CCCCC2C(=O)O)cc1)c1ccccc1 (centres undefined)	none (no result: SR-BI uptake up, SR-BI HDL uptake, GRK2 inh)
COc1ccc(Cl)c(-c2cc(C(=O)Nc3ccc(F)cc3)[nH]n2)c1	none (no result: SR-BI uptake up, SR-BI HDL uptake, GRK2 inh)
O=C(Nc1ccc(N2CCCC2)c(Cl)c1)c1ccc([N+](=O)[O-])cc1	SR-BI HDL uptake 75
CCCCC/C=N/NC(=O)c1[nH]c2ccc([N+](=O)[O-])cc2c1C	SR-BI HDL uptake 98
Cc1ccc(-n2nnnc2SCC(=O)N2Cc3ccccc3CC2C(=O)O)cc1 (centres undefined)	none (no result: SR-BI uptake up, SR-BI HDL uptake)
CCc1c(C#N)c(SCCC(=O)Nc2ccc(C)cc2)nc2c1C(=O)CC(C)(C)C2	SR-BI HDL uptake 73
CCCC(C)NC(=O)Cn1c(=O)c2c(ncn2CCC(C)C)n(Cc2ccccc2)c1=O (centres undefined)	none (no result: SR-BI uptake up, SR-BI HDL uptake)
C#CCOCCOCCOCCNc1nc(N2CCN(C(=O)CCCCCCCCCCNC(=O)Cn3cc(C[C@@H](C)O)nn3)CC2)nc(N2CCN(C(=O)CCCCCCCCCCNC(=O)[C@@H]([C@H](C)O)n3cc(C)nn3)CC2)n1	none
CC(O)CN(CC(C)O)c1ccc2c(c1)Cc1cc([N+](=O)[O-])ccc1-2 (centres undefined)	SR-BI HDL uptake 89.5 (no result: GRK2 inh)
C#CCOCCOCCOCCNc1nc(N2CCN(C(=O)CCCCCCCCCCNC(=O)[C@H]([C@@H](C)CC)n3cc(CCCCN=C(N)N)nn3)CC2)nc(N2CCN(C(=O)CCCCCCCCCCNC(=O)[C@@H]([C@H](C)O)n3cc(C)nn3)CC2)n1	Rin1 Abl inh 14
COc1ccc(C2CC(c3cccc(Cl)c3)=NN2c2ccc(S(N)(=O)=O)cc2)cc1 (centres undefined)	SR-BI HDL uptake 76.8
COc1cc(NC(=O)C2CCCCC2)c(OC)cc1NC(=O)c1ccco1	none
CC(C)OCCCN1C(=O)c2[nH]nc(-c3ccccc3O)c2C1c1cccc(Cl)c1 (centres undefined)	SR-BI HDL uptake 72
O=C(NCCCn1ccnc1)/C(=C\c1cccnc1)NC(=O)c1ccco1	none
Cc1cc(Cl)ccc1NC(=O)CCN1C(=O)NC(C)(C)C1=O	none
CCOC(=O)C1CCCN(C(=O)c2cccnc2Oc2ccccc2)CC1 (centres undefined)	none (no result: SR-BI uptake up, SR-BI HDL uptake, GRK2 inh)
Cc1ccccc1NC(=O)c1sc2nc3c(c(-c4ccco4)c2c1N)CCCC3	SR-BI HDL uptake 79
CCOc1ccc(C(=O)Nc2cccc(C(=O)O)c2)cc1Cl	none
COc1ccc(C(=O)C(C)OC(=O)C2CC3CCCC(C2)C3=O)cc1 (centres undefined)	none (no result: SR-BI uptake up, SR-BI HDL uptake, GRK2 inh)
CCCCC(CC)C(=O)Nc1ccc(C)c(O)c1 (centres undefined)	none
COc1ccc(OC)c(Nc2nc(-c3cccs3)cs2)c1	SR-BI HDL uptake 91.7
CSc1ccc(C(O)c2ncc(-c3ccc(F)cc3)[nH]2)cc1 (centres undefined)	none (no result: SR-BI uptake up, SR-BI HDL uptake, GRK2 inh)
O=C(c1[nH]c(C(F)(F)F)nc1-c1ccccc1)N1CCC2(CC1)C(=O)NCN2c1ccccc1	none (no result: SR-BI uptake up, SR-BI HDL uptake, GRK2 inh)
C=CCNC(=O)/C(=C/c1cn(-c2ccccc2)nc1-c1cccc([N+](=O)[O-])c1)NC(=O)c1ccccc1	none
O=C(Nc1ccc(-c2nc3ccccc3o2)cc1)c1ccc(N2CCOCC2)c([N+](=O)[O-])c1	SR-BI HDL uptake 81
CCOC(=O)c1[nH]c2c(c1C)C(=O)CC(c1ccco1)C2 (centres undefined)	none
Cc1ccc(C)c2sc(NC(=O)c3ccc(N4CCCCC4)c([N+](=O)[O-])c3)nc12	SR-BI HDL uptake 71
CCC(=O)Nc1ccc(Cl)c(NC(=O)c2ccc(Br)o2)c1	SR-BI HDL uptake 76 (no result: SR-BI uptake up)
Cc1nn(Cc2c(F)c(F)c(F)c(F)c2F)c(C)c1NC(=O)c1ccc(COc2ccccc2Cl)cc1	none (no result: GRK2 inh)
CCCOc1ccc(C(=O)CCC(=O)OCC(=O)Nc2ccc(OCC)cc2)cc1	GRK2 inh 85 (no result: SR-BI uptake up, Rin1 Abl inh, SR-BI HDL uptake)
COc1ccc(C(=O)N/C(=C/c2cccs2)C(=O)NN)cc1OC	SR-BI HDL uptake 75

Compound activity (PubChem)
